From PMC11100303 (RSC Advances, 2024)

Columns and labels:
[1] = Thermogravimetric analysis; format: physicochemical; details: TGA, 30 to 350 °C at 10 °C min^−1, nitrogen
Outline: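 Samples of 2–5 mg weighed into platinum pans and heated from 30 to 350 °C at 10 °C min−1 under nitrogen purge at 25 mL min−1. T5% taken as the temperature at 5% loss of total sample mass.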

[2] = tested on: Human endocervical epithelial cell line (A2EN); assay: MTT assay for cervical cell proliferation / viability; format: cell-based; details: 24 h treatment, even at high concentrations of 50 mM
[3] = pH of compound dissolved in water; format: physicochemical; details: mean ± S.D., n = 3
[4] = tested on: Human endocervical epithelial cell line (A2EN); assay: Crystal violet staining for cervical cell morphology; format: cell-based; details: 24 h treatment, even at 100 mM

Question: Which results are given for `C[N+](C)(C)CCO.O=C([O-])[C@H](O)Cc1ccccc1` [Chol : D-PLA (1 : 1)]?
Answer: T5% (onset temperature at 5% mass loss) [1]: 94.3 °C; Effect on cervical epithelial cell viability [2]: did not significantly reduce cervical epithelial cell viability; pH [3]: 9.02 ± 1.7; Morphological changes of cervical epithelial cells [4]: no morphological changes were observed

Question: Which pH [3] does the source give for `O=C(O)C(O)Cc1ccccc1` [D-PLA, 2-hydroxy-3-phenylpropanoic acid] here?
Answer: 2.9 ± 1.2

Question: With `O=C(O)C(O)Cc1ccccc1` [L-PLA, 2-hydroxy-3-phenylpropanoic acid] as the molecule, how does the “T5% (onset temperature at 5% mass loss)” value [1] read?
Answer: 156.07 °C

Question: And the pH [3]?
Answer: 3.2 ± 1.6

Question: With `C[N+](C)(C)C[C@H](O)CC(=O)[O-]` [carnitine, L-Carnitine] as the molecule, how does the “T5% (onset temperature at 5% mass loss)” value [1] read?
Answer: 189.9 °C
